Bioassay records as filed in PubChem.
HSF1 activator: HSF-1 activators, primary screen, NIH3T3-HGL cells, MG132 stress, luminescence, single point | NIH3T3-HGL HSF-1 luciferase reporter, 8 h; 100% = twice DMSO control signal | activation, % at 9 µM | actives 1.7% (n = 300,000);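 active means mean replicate activation of at least 50% with a set share of replicates each reaching 50%; inconclusive means only one of those two conditions met; inactive means mean below 50% and too few replicates reaching it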;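 further: 0% = median of the neutral control wells and 100% = twice that signal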
MITF TRPM1 HTS: activators of MITF-driven TRPM1 promoter reporter, primary screen, cell-based, SK-MEL-5, luciferase, single point; SK-MEL-5 TRPM1-promoter luciferase, 24 h; % of positive control, neutral wells = 0; actives 0.75% (n = 300,000); activation, % at 12.5 µM;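 active means mean activation of at least 80% with every replicate also reaching 80%; inconclusive means mean reaches 80% but some replicate falls short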;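 further: 0% = neutral control wells and 100% = parthenolide positive control wells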
SR-BI DiI-HDL act: activators of SR-BI mediated DiI-HDL uptake, primary screen, ldlA[mSR-BI] CHO cells, DiI fluorescence; 3 h; 100 = double the neutral-control signal; activation, % at 12.5 µM; actives 0.096% (n = 320,000); AID 504775, 2011;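 active means mean replicate activation of at least 60% and every replicate at or above 60%; inconclusive means mean or all-replicate condition met, but not both; inactive means mean below 60% and not all replicates reaching 60%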;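 further: 0% = median plate neutral-control signal and 100% = twice that signal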
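System: LDL receptor-deficient CHO ldlA cells overexpressing murine SR-BI | Timing: 3 h uptake period with compound, 37 °C | Medium: HEPES-buffered (25 mM, pH 7.4) F12 plus 0.5% BSA | Dosing: Single-point compound dose | Signal: Bottom-read fluorescence, 550/595 nm | Read-out: Retained DiI signal reflecting DiI-HDL uptake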
SR-BI DiI inh: inhibitors of SR-BI mediated HDL lipid uptake, primary screen, ldlA[mSR-BI] cells, fluorescence, single point; ldlA[mSR-BI] CHO cells, DiI-HDL uptake fluorescence, 3 h; inhibition, % at 12.5 µM; actives 0.96% (n = 320,000); AID 488896, 2010;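 active means mean replicate inhibition of at least 70% and a set share of replicates each scoring 70 or more; inconclusive means meets just one of the two criteria; inactive means fails both criteria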;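 further: 0% = median of neutral control wells and 100% = median of positive control wells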
Target sequence (Q61009 whole entry, looked up): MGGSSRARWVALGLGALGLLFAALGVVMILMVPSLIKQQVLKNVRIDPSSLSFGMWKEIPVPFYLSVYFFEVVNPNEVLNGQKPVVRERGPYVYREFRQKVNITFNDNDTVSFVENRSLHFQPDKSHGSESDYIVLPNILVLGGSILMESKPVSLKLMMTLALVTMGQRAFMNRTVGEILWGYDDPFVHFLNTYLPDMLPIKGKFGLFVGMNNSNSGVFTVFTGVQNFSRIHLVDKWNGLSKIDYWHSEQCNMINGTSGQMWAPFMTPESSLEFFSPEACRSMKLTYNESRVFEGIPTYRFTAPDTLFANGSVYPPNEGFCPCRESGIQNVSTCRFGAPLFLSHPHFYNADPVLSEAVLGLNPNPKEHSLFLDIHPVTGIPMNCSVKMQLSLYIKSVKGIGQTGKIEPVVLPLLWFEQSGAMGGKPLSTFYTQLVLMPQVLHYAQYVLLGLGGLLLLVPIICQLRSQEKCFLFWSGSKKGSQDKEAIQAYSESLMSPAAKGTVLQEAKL
Wnt act: Wnt/beta-catenin pathway activators, primary screen, cell-based, plate reader, single point. actives 1.2% (n = 300,000). activation, % at 9.35 µM. Wnt/beta-catenin reporter cell assay, activator; in the data active means activation above about 30%, passing the limit was not always enough; inconclusive means no clear call, values can overlap the other calls;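 further: 0% = neutral control wells and 100% = positive control wells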
The depositor's hits bear a star; ? = inconclusive; . = no result given. Shown are actives, neighbours in structure and some others; about 3.6% of the full set was active somewhere.

SMILES	HSF1 activator	MITF TRPM1 HTS	SR-BI DiI-HDL act	SR-BI DiI inh	Wnt act
CC(C)N(C[C@@H]1CSCCS(=O)(=O)N1)C(C)C	.	.	.	.	-1
COC(=O)[C@]12C[C@H](CC(=O)NCc3cccc(C(F)(F)F)c3)C(=O)N(Cc3ccc4c(c3)OCO4)C1=C[C@H](C(C)(C)C)O[C@@H]2C	.	.	.	.	-7
Cc1cc(C(=O)CN2C(=O)c3cccc(N)c3C2=O)c(C)n1Cc1cccs1	24	106*	-46	46	20
O=C(N/N=C/c1c(O)ccc2ccccc12)c1ccc(CO)nc1	10	.	-43	43	-2
COc1ccc(NC(=O)c2cc(C)n(Cc3cccs3)c2C)cc1	68*	.	9	-9	68*
CCc1nn2c(N)c(/C=C3\C=Nc4ccccc43)c(=O)nc2s1	14	11	4	-4	8
CSCCC(C(=O)Nc1c(C)cccc1C)N1CCN(c2ccc(C(F)(F)F)cn2)CC1 (configuration not stated)	.	.	.	.	-3
CCc1nc2oc3ccccc3c(=O)c2c(=O)n1-c1ccc(C)cc1	29	.	.	.	44*
CCc1ccc([C@@H]2C[C@H]3[C@@H](CN2S(=O)(=O)c2ccc(C)cc2)C(=O)C[C@@H](c2cccc(Cl)c2)N3S(=O)(=O)c2ccc(C)cc2)cc1	.	.	.	.	-4
COCCNCC(=O)N1c2ccccc2Sc2ccccc21	-20	.	8	-8	48*
CC(=O)Nc1ccc2nc(C3CC3)n(Cc3ccc(Cl)cc3)c(=O)c2c1	?	43	-33	33	-2
Cc1ccccc1/C(N)=N/OC(=O)/C=C/c1ccccc1	48	58	10	-10	77*
COCCn1c(SCC(=O)NCC2CCCO2)nc2c(c1=O)SCC2 (configuration not stated)	1	5	34	-34	1
Cc1c2c(nc3ccccc13)CCC(C(C)(C)C)C2 (configuration not stated)	57*	38	-2	2	5
COc1ccc(NC(=O)c2cc(CC(C)C)on2)cc1OC	33	.	8	-8	8
COc1ccc(C(=O)N/N=C/c2sc3ccccc3c2O)cc1	10	-31	-120	120*	.
CN1C=CC(=C[N+](=O)[O-])N(C)C1=O	.	.	.	.	-1
O=C1NC(=O)C2(Br)Nc3ccc(Br)cc3C(=O)C2N1 (configuration not stated)	.	0	-2	2	-4
CC(=O)c1ccc2c(c1)N(Cc1ccccc1Cl)C(=O)C(C)S2 (configuration not stated)	.	.	.	.	-1
Cc1ccc(CNCc2ccccc2Cl)cc1	22	10	1	-1	.
COc1ccccc1-c1nnc(NC(=O)CSc2nncn2C)s1	9	9	-3	3	54*
C=CCn1c(O)c(N=NC(=S)Nc2ccc(OC)c(Cl)c2)c2ccccc21	55*	9	33	-33	-3
COc1ccccc1-c1noc(-c2cccs2)n1	23	121*	3	-3	23
CC1(c2ccc(OC(F)F)cc2)NC(=O)N(CC(=O)N2CCN(C(=O)c3ccco3)CC2)C1=O (configuration not stated)	.	.	-2	2	-3
Cc1nc([N+](=O)[O-])c(Sc2nc3ccccc3n2C)n1Cc1ccccc1	79*	-59	-4	4	.
SMILES	HSF1 activator	MITF TRPM1 HTS	SR-BI DiI-HDL act	SR-BI DiI inh	Wnt act
O=C(O)c1cccc(N/N=C/C2=C(Cl)c3cc(Cl)ccc3SC2)c1	-54	36	5	-5	40*
CCc1cc(C(=O)OC)c(NC(=O)c2ccoc2C)s1	-1	-2	-22	22	1
Cc1nnc(NC(=O)c2ccc3ccccc3c2)s1	37	92*	-3	3	40*
Cc1ccc(C)c2sc(NC(=O)c3ccc(N4C(=O)CCC4=O)cc3)nc12	4	.	-79	79*	-1
O=C(NC1CCCCCC1)c1ccc2c(=O)n3c(nc2c1)CCCCC3	-2	92*	-14	14	.
CCc1cc2c(=O)n(C(C)C(=O)OC3CCCCC3)cnc2s1 (configuration not stated)	66*	100*	19	-19	2
CN=c1scc(-c2ccc([N+](=O)[O-])cc2)n1/N=C/c1ccco1	34	35	-20	20	6
Cc1ccc2c(c1)c1ccc3c(c1n2C)C(=O)C=CC3=O	.	-92	-71	71*	6
CSc1ccccc1NC(=O)CN(Cc1ccc(Cl)cc1)S(C)(=O)=O	24	13	-19	19	.
O=C(COC(=O)C12CC3CC(CC(O)(C3)C1)C2)Nc1ccc(Cl)cc1F	.	93*	30	-30	23
